# Measurements taken from the M2OR odorant receptor database.
# Target: T1, OR52D1 (Homo sapiens) (UniProt Q9H346)
# T1 sequence (whole entry): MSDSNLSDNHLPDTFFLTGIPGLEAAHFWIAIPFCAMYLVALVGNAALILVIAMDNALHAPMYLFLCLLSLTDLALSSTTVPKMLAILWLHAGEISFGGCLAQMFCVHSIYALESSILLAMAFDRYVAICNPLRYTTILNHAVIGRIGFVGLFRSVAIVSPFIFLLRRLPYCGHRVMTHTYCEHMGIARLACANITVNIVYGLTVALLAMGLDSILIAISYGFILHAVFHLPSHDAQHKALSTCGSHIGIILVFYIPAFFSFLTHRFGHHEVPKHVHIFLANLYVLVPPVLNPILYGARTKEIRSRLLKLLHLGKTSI
# Conditions: stereoisomer not certain
# Summary of the method: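 Each receptor–molecule pair is labelled responsive or non-responsive (inactive) according to whether the original authors judged the measured signal statistically different from baseline. The data were taken from the main text and supplementary material of published papers and checked for typos and inconsistencies. Assay methods differed by source, with transient luciferase assays in mammalian cell lines being common.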
# 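Note: active if original authors judged signal statistically different from baseline.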
row,SMILES,odorant receptor agonist call
1,O=Cc1ccccc1,active
2,COc1ccc(C=O)cc1,active
3,Cc1c([N+](=O)[O-])c(C)c([N+](=O)[O-])c(C(C)(C)C)c1[N+](=O)[O-],inactive
4,C=CCc1ccc2c(c1)OCO2,inactive
5,c1ccncc1,inactive
6,O=CC=Cc1ccccc1,active
7,C=CCc1ccc(OC)cc1,active
8,CC(C=O)Cc1ccc2c(c1)OCO2 (stereo not given),active
9,CC(=O)CCc1ccc2c(c1)OCO2,inactive
10,C=CCOC(=O)Cc1ccccc1,inactive
